# Shown are actives, neighbours in structure and some others; about 3% of the full set was active somewhere.
# N-glyco inh: N-linked glycosylation inhibition. D54 ERlucT glycosylation luciferase reporter, 24 h; percent of 100 nM tunicamycin response. reporter increase, % at 12.5 µM. 0.23% of 360,000 active. AID 588692;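 active = mean luciferase reporter signal, scaled so untreated is 0 and the glycosylation-blocking control 100, at or above a set limit in every replicate; inconclusive = mean reaches the limit but not every replicate does; inactive = mean below the limit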;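 note: luciferase carries N-glycosylation sites so blocking glycosylation raises the light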
# PvdQ acylase: blocks Pseudomonas aeruginosa PvdQ acylase activity; purified PvdQ acylase, fluorescence plate reader; inhibition, % at 10 µM; 0.063% of 340,000 active; AID 488965; in the data active = inhibition above about 30%, passing the limit was not always enough; inconclusive = no clear call, values can overlap the other calls
# T cruzi repl: blocks replication of Trypanosoma cruzi; T. cruzi beta-gal in NIH3T3, luminescence, 90 h; inhibition, % (concentration not given with the values); 1.4% of 300,000 active;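 active = mean inhibition across valid replicates above about 55%, limit read from the data; inconclusive = mean below that limit but half or more replicates reach it; inactive = mean below it, under half of replicates reach it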;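 note: signal also drops with host cell toxicity which is not excluded here; higher percent means less beta-gal luminescence so fewer parasites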
#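 Test system: β-gal T. cruzi (Tulahuen C4) inside NIH/3T3 cells / Quantity: 5,000 cells/well / Measured by: luminescence from GalScreen with 0.05% NP40, read after 60 min / Medium: DMEM plus 2% FBS / Measure: parasite load inhibition, % / Reagent: Tulahuen C4 trypomastigotes, 5000/well / Schedule: co-culture of at least 90 h after 3 h attachment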
# HSF-1 act: increases HSF-1 driven luciferase reporter signal. activation, % at 9 µM. NIH3T3-HGL HSF-1 luciferase reporter, MG132, 8 h; 100% = twice DMSO control signal. 1.7% of 300,000 active;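 active = mean replicate activation of at least 50% with a set share of replicates each reaching 50%; inconclusive = only one of those two conditions met; inactive = mean below 50% and too few replicates reaching it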
# PfHsp90 yeast 2: inhibits growth of yeast expressing Plasmodium falciparum Hsp90. S. cerevisiae expressing PfHsp90, BacTiter-Glo ATP, 48 h; yeast lacking PDR1 and PDR3 efflux regulators. inhibition, % at 9.4 µM. 0.32% of 310,000 active;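 active = every replicate shows inhibition above about 80%, whatever the replicate mean, limit read from the data; inconclusive = mean inhibition reaches the set limit but some replicate falls short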
# CaV13 FRET inh: Disruptors of the CACNA1D IQ motif to Ca2+-dependent inactivation inhibitor domain association, primary screening, Förster resonance energy transfer in intact living …. inhibition, % at 12.3 µM. AID 743397. HEK cells, CFP/YFP FRET ICDI-IQ, plate reader, 10 min; percent FRET-ratio fall versus neutral wells. 0.098% of 340,000 active;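 active = mean replicate inhibition of at least 30% and at least 1% of replicates passing that level; inconclusive = only one of the two criteria is met; inactive = neither criterion is met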
# A number is an active result; . = inactive; ? = inconclusive; / = no result given.
SMILES,N-glyco inh,PvdQ acylase,T cruzi repl,HSF-1 act,PfHsp90 yeast 2,CaV13 FRET inh
CCc1ccc2[nH]c3nc(N/N=C/c4ccc(O)cc4O)nnc3c2c1,.,.,57,.,.,.
COc1cc(/C=C2\SC(=S)N(Nc3ncc(C(F)(F)F)cc3Cl)C2=O)ccc1O,.,.,.,72,106,.
O=C(COc1ccccc1)Nc1ccc(Cl)cn1,.,.,.,.,.,.
Cc1cc(C(=O)NCCC2=CCCCC2)no1,.,.,.,51.2,/,.
C=CCN=C1NC(c2ccccc2)C(C(=O)OC)=C(C)N1Cc1ccccc1C(F)(F)F (centres undefined),/,/,/,/,/,.
COc1cccc(CNC(=O)[C@H]2CCCN2C(=O)[C@H]2CCCN2C(=O)c2ccc(C)cc2)c1,/,/,/,/,/,.
COC(=O)[C@]12C[C@H](CC(=O)NCCCCc3ccccc3)C(=O)N(Cc3ccccc3)C1=C[C@H](C1CCCC1)O[C@@H]2C,/,/,/,/,/,.
Cc1nc2c(-c3ccc(F)cc3)cnn2c2c1CCC2,.,.,.,52,.,.
COc1cccc(-c2cc3nc4c(c(NCC(C)(C)CN(C)C)n3n2)CCCC4)c1,.,.,61,.,.,.
C/C=C/C(=O)OCC(=O)Nc1ccccc1Br,.,.,.,.,.,/
O=c1c2ccccc2nc(SCCN2CCCCC2)n1CCc1ccccc1,.,.,63,.,.,.
COc1ccc(Nc2nc(N3CCCC3)nc3ccccc23)c(OC)c1,99,.,65,.,.,.
COc1ccc(CCNC(=O)C/C(C)=N/NC(=O)Cc2cccc3ccccc23)cc1OC,.,.,.,.,.,.
CCN(CC)c1ccc(/C=C/c2ccc3ccc(OC)cc3[n+]2CC)cc1,.,.,61,.,.,.
CN(C)c1ccc(/C=C2\SC(=S)N(Nc3ncc(C(F)(F)F)cc3Cl)C2=O)cc1,.,.,.,.,/,.
CN(Cc1ccccc1)C(=O)c1[nH]cnc1C(=O)Nc1ccc(Br)cc1F,.,/,/,/,/,.
O=C(CSCC(=O)N1CCCCC1)Nc1nc(-c2ccc(Cl)s2)cs1,.,.,.,.,108,.
CCc1cc(CNC(=O)C2CCC(=O)N(CCc3ccc(OC)cc3)C2)on1 (centres undefined),.,.,.,.,.,.
N#Cc1cc(O)c(-n2nnc3ccccc32)cc1C#N,.,.,.,.,.,.
O=C1NN(c2ccccc2)C(=O)C2C1C1C=CC2C12CC2 (centres undefined),.,53,.,.,.,.
COC(=O)CC/C(O)=C1/C(=N)CC(C)(C)CC1=O,.,.,.,58.4,.,.
COc1ccc(C(=O)N2CCCC(c3nc(-c4cccs4)no3)C2)cc1 (centres undefined),.,.,.,59,.,.
CC(C)/C=C1\CC/C(=C\c2cccnc2)C1=O,?,.,56,.,.,.
COC(=O)c1sc2nc(-c3ccco3)ccc2c1N,.,.,.,56,.,.
Cc1ccc(SCCC(=O)N2CCC(C)CC2)cc1,.,.,.,58,/,.
SMILES,N-glyco inh,PvdQ acylase,T cruzi repl,HSF-1 act,PfHsp90 yeast 2,CaV13 FRET inh
COCOc1cccc(CN2CCC2(C)C(=O)Nc2ccc(OC)c(OC)c2)c1 (centres undefined),.,/,/,/,/,.
COc1ccc(C(CNc2ccc(S(=O)(=O)N3CCN(C)CC3)cc2[N+](=O)[O-])N(C)C)cc1 (centres undefined),.,.,/,/,/,.
O=C(Nc1ccc(Cl)cc1)N1CCN(c2ccc3nnc(-c4ccc(F)cc4)n3n2)CC1,99.7,.,.,.,.,.
CCOC(=O)N1CCN(C(=O)C[C@H]2C[C@@]3(C(=O)OC)C(=C[C@H](C(C)C)O[C@@H]3C3CC3)N(Cc3ccccc3)C2=O)CC1,/,/,/,/,/,.
COC(=O)[C@]12C[C@H](CC(=O)N3CCOCC3)C(=O)N(CCC3=CCCCC3)C1=C[C@H](C(C)(C)C)O[C@@H]2C,/,/,/,/,/,.
O=C(Nc1nc(-c2ccccc2)cs1)C1CCCN(S(=O)(=O)c2cccc([N+](=O)[O-])c2)C1 (centres undefined),.,.,74,.,.,.
CC1(C(=O)NCc2cccnc2)CCN1C(=O)c1cccc(F)c1 (centres undefined),.,/,/,/,/,.
COc1ccc(N2C(=O)c3[nH]nc(-c4ccccc4)c3C2c2ccc(Br)cc2)cc1 (centres undefined),/,/,/,/,/,.
CCN1C(=O)/C(=C\C(=O)c2cccs2)c2cc(Br)ccc21,.,.,.,.,103,.
O=C(/C=C/c1ccc(Cl)cc1Cl)N(Cc1ccccc1)C1CCS(=O)(=O)C1 (centres undefined),.,.,.,52,.,.
CCOC(=O)C1(C)CCN1C(=O)c1cc(C)oc1C (centres undefined),.,/,/,/,/,.
C[C@H](O)[C@@H]1CN2CCc3c([nH]c4c(-c5ccccc5)cccc34)[C@@H]2C[C@@H]1N(C)C(=O)Nc1ccccc1,/,/,/,/,/,.
CC(C)(C)c1ccc(CN(Cc2ccccc2)C(c2ccccn2)c2nnnn2C(C)(C)C)cc1 (centres undefined),.,.,62,.,.,.
CC1CCN(c2ccc(NC(=S)NC(=O)c3ccco3)cc2)CC1,.,.,.,61,.,.
CC1CCCC/C1=N\Nc1ccc(S(N)(=O)=O)cc1[N+](=O)[O-] (centres undefined),.,.,.,67.9,.,.
O=c1[nH]c(CN2CCN(C/C=C/c3ccccc3)CC2)nc2ccccc12,.,.,72.1,.,.,.
Cc1ccsc1C(=O)N/N=C/c1ccc2c(c1)OCO2,.,.,.,51.9,.,.
C[C@@H]1CN([C@H](C)CO)C(=O)CCCn2cc(nn2)CO[C@H]1CN(C)C(=O)Oc1ccccc1,/,/,/,/,/,.
COc1ccc(OC)c(Nc2nc(NCCO)c3ccccc3n2)c1,.,.,56,.,.,.
C[C@H](O)[C@@H]1CN2CCc3c([nH]c4c(-c5ccccc5)cccc34)[C@@H]2C[C@@H]1N(C)C(=O)NC1CCCCC1,/,/,/,/,/,.
Cc1ccc(NC(=O)c2cc(N3C(=O)C=CC3=O)ccc2N2CCOCC2)cc1Cl,.,.,55,.,105,.
CC(C)(C)n1nnnc1C(c1ccccc1)N1CCN(c2ccc(C(F)(F)F)cn2)CC1 (centres undefined),/,/,/,/,/,.
CNC(=S)/N=C/NOCc1ccc(Cl)cc1Cl,.,.,74,.,.,.
CCN(CC)S(=O)(=O)c1ccc(N2CCOCC2)c(NC(=O)c2cc3ccccc3oc2=O)c1,.,.,.,69,.,.

# Assay outcomes from PubChem.
